Results reported in article PMC3579768 (Biochemistry, 2012).
Bridge positions count the residues as written; N and C are the ends. Ends that are not written are not given here.

Tests used:
[1] = tested on: HD5ox; conditions: SPR, pH 7.4, 150 mM NaCl; cited from earlier work
[2] = Sedimentation velocity analytical ultracentrifugation; format: physicochemical; conditions: for sedimentation coefficient (s20,w), DCDT+ analysis: 20 °C
In short: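 An-50 Ti rotor, double-sector charcoal-epon cells, interference or absorbance optics. 400 μL peptide sample against buffer reference, prepared just before the run, pH set with 1 N HCl. Buffers: 10 mM sodium phosphate (pH 7, 6, 4, 2; NaCl 50, 150, 500 mM) and 20 mM Tris-HCl or HEPES pH 7, ± 50 mM MgCl2/CaCl2. Fitting used c(s) Lamm and g(s*) from 22–26 scans, with modelled monomer/dimer/tetramer S-values.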

[3] = NMR relaxation; format: physicochemical; conditions: 90:10 H2O/D2O
[4] = Sedimentation equilibrium analytical ultracentrifugation; format: physicochemical
In short: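 Absorbance optics at 280 nm, 20 °C, An-50 Ti rotor. Samples were 400 μL of the oxidized peptide in 10 mM sodium phosphate, pH set with 1 N HCl: pH 8 (183, 230, 283 μM), pH 7 (165–288 μM), pH 6 (210, 330 μM), pH 4 (236, 288 μM), pH 2 (189, 238, 293 μM). Buffer viscosity, density and partial specific volume were computed for 20 °C.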

[5] = target: the molecule itself; assay: AUC

Molecule	HD5ox concentration above which evidence for higher-order oligomers was reported [1]	effect of Mg(II) and Ca(II) on the sedimentation coefficient ([2]; 50 mM MgCl2 or CaCl2 in 20 mM Tris-HCl or HEPES buffer, pH 7.0)	minimum frictional ratio (f/f0) ([2]; Equation 2, ssphere/s20,w, all buffers)	oligomeric form from comparison of experimental and calculated S-values ([2]; aqueous buffer at neutral pH, concentrations ≥30 μM)	sedimentation coefficient (s20,w), DCDT+ analysis ([2]; pH 2.0, 10 mM sodium phosphate buffer, 194 μM)	sedimentation coefficient (s20,w), DCDT+ analysis ([2]; pH 4.0, 10 mM sodium phosphate buffer, 131 μM)	sedimentation coefficient (s20,w), DCDT+ analysis ([2]; pH 6.0, 10 mM sodium phosphate buffer, 161 μM)	sedimentation coefficient (s20,w), DCDT+ analysis ([2]; pH 7.0, 10 mM sodium phosphate buffer)	effect of NaCl on the sedimentation coefficient ([2]; up to 500 mM NaCl, pH 7, 10 mM sodium phosphate buffer)	molecular weight estimated from TRACT Tc ([3]; 340 μM 13C,15N-HD5ox, pH 4)	rotational correlation time Tc, [15N,1H]-TRACT method ([3]; 340 μM 13C,15N-HD5ox, pH 4 (TFA))	oligomerization state under the NMR sample conditions ([3]; 340 μM, pH 4, unbuffered)	best-fit molecular weight by sedimentation equilibrium ([4]; pH 2.0, 10 mM sodium phosphate buffer, 189-293 μM, 20 °C)	oligomeric molecular weight to which the sedimentation equilibrium fit converged ([4]; pH 4.0, 6.0 and 8.0, 10 mM sodium phosphate buffer)	Kd [5]	stoichiometry N [5]
Human defensin 5 (ATCYCRTGRCATRESLSGVCEISGRLYRLCCR; disulfide 10-30, 5-20, 3-31; also: 15N or 13C,15N labelled in NMR samples) [HD5ox]	> 8 µM	negligible impact	~ 1.2	tetrameric	1.0 S	1.2 S	1.6 S	1.8 S	no effect	ca. 6.8 kDa	ca. 4.1 ns	dimer	7,079 Da	tetrameric	–	–
ATCYCRTGRCATRESLSGVCEISGRLYRLCCR (peptide, UniProt Q01523 63-94, looked up, disulfide 10-30, 5-20, 3-31; also: 15N or 13C,15N labelled in NMR samples) [Human defensin 5, oxidized form (HD5ox)]	–	–	–	–	–	–	–	–	–	–	–	–	–	–	< 30 µM	4
